Experiment [1] deals with SK-N-MC. The experiment can be described thus: In vitro adenylate cyclase response in neuroblastoma cell line SK-N-MC. Format: functional, cell-based. As to conditions: Homo sapiens. The procedure, abridged:
(§1)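 SK-N-MC human neuroblastoma cells with endogenous D1 receptor, seeded at 10⁵ cells/mL 1 day before assay (37 °C, 5% CO₂). Cells exposed to varying compound concentrations in assay buffer with 1 mM IBMX, 10 min at 37 °C; stopped with 0.1 N HCl; cAMP measured by radioimmunoassay; dose-response curves fitted by nonlinear regression.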

For experiment [2], the system named is Rattus norvegicus. The experiment can be described thus: In vivo number of rotations at a dose of 0.2 mg/kg administered subcutaneously to Sprague-Dawley rats. As to conditions: route subcutaneous. Format: functional. In outline:
(§2)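 Sprague-Dawley rats with unilateral 6-OHDA lesions of medial forebrain bundle, prescreened for rotation to amphetamine (5 mg/kg: 800 rotations/3 h) and apomorphine (0.2 mg/kg: 100 rotations/1 h). Subcutaneous dosing; rotations counted over 10 h, mean ± sem, n 5–10 per group. Each rat received four treatments, weekly, counterbalanced order.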

For experiment [3], the system named is Rattus norvegicus. The experiment can be described thus: In vivo number of rotations at a dose of 2 mg/kg administered subcutaneously to Sprague-Dawley rats. Format: functional. As to conditions: route subcutaneous. In outline:
as §2

Experiment [4] in a line: In vitro intrinsic activity which is the ratio of the cyclase response of compound relative to that of dopamine. Format: functional. The procedure, abridged: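 cAMP accumulation in SK-N-MC cells (endogenous D1), varying compound concentrations with 1 mM IBMX, 10 min at 37 °C, cAMP by radioimmunoassay, nonlinear curve fitting. Intrinsic activity taken as ratio of compound maximal cyclase response to that of dopamine.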

Experiment [5] deals with SK-N-MC. In words: In vitro adenylate cyclase response in neuroblastoma cell line. Format: functional, cell-based. As to conditions: Homo sapiens. In outline:
as §1

Where only a bound is given, the exact number is not on record here.

For the compound `Oc1ccc2c(c1O)Cc1cccc3c1C2CNC3` (racemic), it took 190 nM to reach a half-maximal effect in experiment [1] (EC50). Also, the Rotations/10 h in experiment [2] worked out at 1900; in experiment [3], 4800. Further, the Intrinsic activity in experiment [4] is 1.2.

`CCCc1cc2c(s1)CN[C@@H]1CCc3cc(O)c(O)cc3[C@@H]21` [A-86929]: the figures for the Rotations/10 h in experiment [2] and in experiment [3] were 1100 and 4200, respectively.

With `Oc1ccc2c(c1O)Cc1cccc3c1[C@H]2CNC3`, the EC50 (usually the midpoint of the concentration-response curve) in experiment [5] came out at 220 nM. Besides, the figures for the Rotations/10 h in experiment [2] and in experiment [3] were 4100 and 7000, respectively. For the same compound, the Intrinsic activity in experiment [4] was 1.

For `Oc1ccc2c(c1O)Cc1cccc3c1[C@@H]2CNC3`, the EC50 in experiment [5] is more than 10000 nM. In addition, the Rotations/10 h amounted to 8 in experiment [2] and 7 in experiment [3].

Values taken from ChEMBL document CHEMBL1135440, “(+)-Dinapsoline: an efficient synthesis and pharmacological profile of a novel dopamine agonist” (J Med Chem, 2002).
